# Screening results (PubChem BioAssay)
# Only some compounds are listed: those with a hit (about 1.6% of all), similar ones and a draw of the others.
# Apaf1 inhib: inhibitors of human Apaf-1 apoptosome, primary screen, biochemical, DEVD-Rh110 fluorescence, uHTS; Apoptotic protease-activating factor 1 (Homo sapiens), O14727; inhibition, % at 20 µM; 330,000 tested, 0.71% active; reconstituted apoptosome caspase-3 activity; active = inhibition of at least 40% at 20 µM;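 also: plate controls were DMSO wells for no effect and DEVD-CHO caspase inhibitor wells for full effect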
#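 detection = Rh110 fluorescence intensity | test system = biochemical Apaf-1 apoptosome reconstitution | also added = cytochrome c and DEVD-Rh110 substrate | schedule = 30 min plus 50 min, RT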
# TDP2 inh: human TDP2 enzyme inhibitors, primary screen, biochemical, epi absorbance, recombinant enzyme | inhibition, % at 12.8 µM | 370,000 tested, 0.34% active | T5PNP hydrolysis, p-nitrophenol absorbance 415 nm | Tyrosyl-DNA phosphodiesterase 2 (Homo sapiens), O95551 | AID 720702, 2013;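 active = inhibition above the mean of all tested compounds plus 3 SD, set per campaign, cut at about 25% in these data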;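 also: 0% = DMSO with enzyme and 100% = buffer with substrate but no TDP2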
#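 Assay system: recombinant human TDP2 / Reagent: T5PNP substrate at 5 mM, a TopII-DNA adduct mimic / Measured by: epi absorbance from released p-nitrophenol / Evaluation: % inhibition relative to enzyme-containing and enzyme-free wells / Control set: enzyme-free and DMSO wells / Replicates: each compound tested once, singlicate / Schedule: enzyme reaction with compound for 2 h at 37 °C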
# GSTO1 counter: inhibitors of recombinant GSTO1, primary screen, counter-screen for RBBP9 inhibitor project, biochemical, fluorescence polarization; 300,000 tested, 1.1% active; Glutathione S-transferase omega-1 (Homo sapiens), P78417; inhibition, % at 5.96 µM; activity-based probe fluorescence polarization;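 active = inhibition above the campaign mean inhibition plus 3 SD, cut at about 35% in these data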;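 also: 0% = GSTO1-1 with DMSO and 100% = wells lacking GSTO1-1 enzyme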
# UBC9 SUMO inh: inhibitors of in vitro SUMOylation cascade, primary screen, biochemical, HTRF, uHTS; HTRF SUMOylation assay, SAE1/SAE2 + UBC9; inhibition, % at 35 µM; 290,000 tested, 0.36% active; AID 2006, 2009; in the data active = inhibition above about 50%, passing the limit was not always enough
# PAD4 FP inh: human PAD4 inhibitors, primary screen, biochemical, fluorescence polarization, 1536-well format; Protein-arginine deiminase type-4 (Homo sapiens), Q9UM07; recombinant PAD4, RCA probe fluorescence polarization; inhibition, % at 6.36 µM; 330,000 tested, 0.41% active;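 active = percent inhibition above a cutoff equal to the mean of all tested compounds plus 3 SD, cut at about 15% in these data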;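 also: 0% = PAD4 with RCA probe and DMSO and 100% = probe without PAD4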
# JMJD2C inh: inhibitors of GASC-1 histone demethylase, primary screen, biochemical, fluorescence, DELFIA europium. Lysine-specific demethylase 4C (Homo sapiens), Q9H3R0. GST-JMJD2C(1-420) H3K9me3 demethylation. inhibition, % at 2.35 µM. 330,000 tested, 0.069% active. AID 2099, 2009;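 active = more than half of a compound's replicate wells show inhibition beyond 50%, single wells judged on their own value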;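 also: signal counts dimethyl H3K9 product captured on neutravidin plate; 0% = median of DMSO wells and 100% = 0.3 times that DMSO median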
# PAD4 FP conf: human PAD4 inhibitors, confirmation, biochemical, fluorescence polarization. 1,200 tested, 28% active. recombinant PAD4, RCA probe fluorescence polarization. shares compounds with PAD4 FP inh. inhibition, % at 6.36 µM;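 active = mean inhibition across replicates above the hit cutoff set by the earlier primary screen, cut at about 15% in these data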;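 also: inhibitors block active-site labeling by the probe so polarization falls; 0% = PAD4 with probe and DMSO and 100% = probe without PAD4 enzyme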
# An asterisk follows results filed as active; i = inactive; x = no result shown.
SMILES,Apaf1 inhib,TDP2 inh,GSTO1 counter,UBC9 SUMO inh,PAD4 FP inh,JMJD2C inh,PAD4 FP conf
COc1cccc(C(=O)OCC(=O)c2c(N)n(C)c(=O)n(C)c2=O)c1,1.0,16.0,x,x,22.0*,-2.4,5.3
O=C1CC(c2ccc3c(c2)OCO3)N=C2N(Cc3ccc4c(c3)OCO4)C/C(=C/c3ccccc3)N12 (stereo not drawn),x,-0.8,x,x,x,x,x
CCn1c(=NC(=O)CSC(C)=O)sc2cc(F)ccc21,3.3,17.1,-12.8,17.8,15.8*,10.1,4.4
CC(=O)c1cc(-c2ccc(Cl)c(C(F)(F)F)c2)c(=O)n2c1CCC2,x,11.8,x,x,x,x,x
CC1Cc2ccccc2N1C(=O)CSc1nn2c(=O)c(C(C)(C)C)nnc2s1 (stereo not drawn),4.9,1.2,4.7,11.6,15.2*,2.4,7.7
CC(C)CCc1c(O)nc(SCC(=O)N2CCCCCC2)[nH]c1=O,-5.0,10.9,4.5,1.7,16.1*,2.7,2.6
O=C(O)c1ccccc1C1=Nc2ccc(O)cc2Oc2cc(O)ccc21,-4.7,8.4,16.8,3.1,26.1*,44.5,34.6*
COc1ccc(-c2cc(N3CCCC3)n3ncnc3n2)cc1,8.3,3.8,5.2,14.2,-5.0,-6.8,x
CC(=O)Nc1ccc(S(=O)(=O)Nc2nc3ccccc3nc2Nc2cccc(O)c2)cc1,-6.2,-3.0,-2.2,11.6,0.2,1.0,x
O=C(O)c1cccc(S(=O)(=O)NCC(=O)N2CCN(c3ccccn3)CC2)c1,x,4.6,x,x,x,x,x
C#CCOCCOCCOCCNc1nc(N2CCN(C(=O)[C@H](CCCCN)n3cc([C@@H](N)C(C)CC)nn3)CC2)nc(N2CCN(C(=O)[C@H](Cc3cc4ccccc4[nH]3)n3cc([C@@H](N)CC(C)C)nn3)CC2)n1 (stereo partly drawn),-1.7,x,-3.5,-23.0,16.3*,-24.7,4.3
Fc1ccccc1C1CC(c2ccco2)=Nc2ccccc2S1 (stereo not drawn),-4.2,-19.0,-0.7,-2.9,18.8*,3.1,3.6
Clc1ccccc1-c1nn2c(-c3cc(-c4ccccc4)n[nH]3)nnc2s1,x,6.0,x,x,x,x,x
CCOc1ccc(-n2c(SCC(=O)Nc3ccc(S(=O)(=O)Nc4cc(C)nc(C)n4)cc3)nnc2-c2ccc(C)cc2)cc1,x,4.3,x,x,x,x,x
CCN1C=C(Cc2ccc(F)cc2)C2=C(C1)C(c1ccc(F)cc1)C(C#N)=C(N)O2 (stereo not drawn),15.9,-11.7,2.0,0.7,23.8*,-1.7,13.5
CN1CCC[C@H]1CCNC(=O)c1c(-c2ccsc2)sc2ccccc12,6.8,-0.7,x,x,-5.3,36.4,x
C[C@H](O)[C@@H]1CN2CCc3c([nH]c4c(-c5ccc6c(c5)OCO6)cccc34)[C@@H]2C[C@@H]1N(C)C(=S)NCCc1ccccc1,x,8.3,x,x,x,x,x
Cn1c(N)c(C(=O)COC(=O)COc2ccc(Br)cc2)c(=O)n(C)c1=O,3.8,-2.6,x,x,171.4*,5.4,7.8
COc1ccc(C(N)c2nccc3cc(OC)c(OC)cc23)cc1OC (stereo not drawn),18.4,x,39.3*,69.2,21.6*,9.5,-1.1
CCOC(=O)CNC(=O)CSc1nnc(-c2ccc(C(C)(C)C)cc2)n1-c1ccc(Cl)cc1,x,-1.8,x,x,x,x,x
COC(=O)C1CN(Cc2ccc(F)cc2)CCS(=O)(=O)N1Cc1cn(CCOC(C)=O)nn1 (stereo not drawn),x,-1.6,x,x,x,x,x
O=C(c1ccncc1)N1N=C(C2CC2)CC1(O)C(F)(F)F (stereo not drawn),-10.2,2.9,7.1,21.7,24.3*,-0.7,4.1
OC1CC2CCC(C1)N2CCCN1c2ccccc2Sc2ccc(Cl)cc21 (stereo not drawn),x,-2.6,x,x,x,x,x
Nc1nonc1-n1nnc(C(=O)N/N=C/c2cccnc2)c1CSC1=NCCS1,0.3,-4.1,-16.9,-4.6,35.2*,-12.0,10.0
